Published values of several laboratories.
Each line is one published result; the experiments were not run side by side.
Target: Protein kinase C eta type (PRKCH, Homo sapiens, UniProt P24723)

SMILES	test	conditions	endpoint	value
COc1ncccc1-c1cnn2ccc(N3CCN(C(=O)OC(C)C)CC3)nc12	binding, competition with immobilised ligand	1 µM	remaining binding	49%
Cn1cc(-c2cc(F)cc(N3CCn4c(cc5c4CCCC5)C3=O)c2CO)cc(Nc2ccc(N3CCN(C4COC4)CC3)cn2)c1=O	enzyme activity, inhibitor	0.1 µM	inhibition	4%
N#CC1(c2ccccn2)CCN(Cc2cc(C(=O)O)c(=O)n3ccccc23)CC1	cell-free assay, competition with immobilised ligand	1 µM	remaining binding	100%
Cn1cc(-c2cccc(N3CCc4c(sc5c4CC(C)(C)C5)C3=O)c2CO)cc(Nc2ccncn2)c1=O	enzyme activity, inhibitor	1 µM	inhibition	20%
COc1cc(Nc2ncc(F)c(Nc3ccc4c(n3)NC(=O)C(C)(C)O4)n2)cc(OC)c1OC	binding	10 µM	inhibition	0%
Nc1ncc(-c2nc(N3CCOCC3)nc(N3CCOCC3)n2)c(C(F)F)n1	cell-free assay, competition with immobilised ligand	10 µM	remaining binding	91%
Cn1cncc1[C@](O)(COc1ccc(C#N)cc1-c1ccc(OC(F)(F)F)cc1)c1ccc(C#N)cc1	cell-free assay, competition with immobilised ligand	1 µM	remaining binding	94%
Cc1nn(C)cc1-c1nc2c(N3CCN(Cc4ccc(Cl)cc4)CC3)c(Cl)cnc2[nH]1	binding, competition with immobilised ligand	1 µM	remaining binding	100%
